TAAR1 agonist: agonists of human TAAR1; Q96RJ0; CHO RD-HGA16 TAAR1, Fluo-8 calcium fluorescence; vehicle wells 0%, saturating PEA agonist 100%; activation, % at 3 µM; 0.99% of 360,000 active;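 active means activation above the mean activation of all test compounds in the run plus 3 SD, cut at about 38% in these data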
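Benchmarks: low control DMSO, high control PEA (EC100); System: CHO RD-HGA16 cells carrying human TAAR1 plus Gα16; Detection: Fluo-8 fluorescence, 5 s baseline then 140 s kinetic read; Schedule: 17-24 h plating, Fluo-8 75 min 37 °C, 30 min RT; Read-out basis: % activation from peak over basal fluorescence ratio, DMSO-to-PEA scaled.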
V1R ag counter: activates human V1a receptor in oxytocin agonist counter-screen. 0.25% of 320,000 active. activation, % at 3 µM. CHO-V1R cells, Fluo-8 calcium fluorescence, agonist mode; 0% DMSO, 100% 3 nM vasopressin. P37288. AID 2797;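 active means activation above the mean activation of all tested compounds plus 3 SD, per screening run, cut at about 20% in these data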;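 further: signal is peak over basal fluorescence ratio across a 100 second FLIPR read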
Target sequence (P37288 whole entry, looked up): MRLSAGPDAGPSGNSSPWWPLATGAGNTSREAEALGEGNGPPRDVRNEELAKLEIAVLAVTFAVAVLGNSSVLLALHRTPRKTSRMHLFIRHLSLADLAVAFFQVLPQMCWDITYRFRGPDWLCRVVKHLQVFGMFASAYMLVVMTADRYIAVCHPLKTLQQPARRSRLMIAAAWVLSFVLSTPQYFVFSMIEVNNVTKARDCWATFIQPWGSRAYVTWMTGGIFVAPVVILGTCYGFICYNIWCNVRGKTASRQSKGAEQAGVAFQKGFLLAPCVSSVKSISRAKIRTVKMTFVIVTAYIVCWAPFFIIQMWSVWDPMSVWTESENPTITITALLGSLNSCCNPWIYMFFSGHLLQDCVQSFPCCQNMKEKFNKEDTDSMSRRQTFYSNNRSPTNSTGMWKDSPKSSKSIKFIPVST
OXTR potentiate: human OXTR potentiation; P30559; CHO-OTR cells, Fluo-8 calcium fluorescence, potentiator mode; 0% = oxytocin EC15, 100% = EC100; 0.061% of 320,000 active; activation, % at 3 µM;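 active means activation above that plate's cutoff, the mean activation of tested compounds plus 3 SD, cut at about 6.6% in these data, passing the limit was not always enough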;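 further: 100% uses oxytocin at 75 nM as the full agonist control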
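test system = CHO-OTR cells, human receptor | compound = single-point 3.0 µM | schedule = 6 min compound pre-incubation at room temperature, 100 s kinetic read | signal = Fluo-8 no-wash calcium dye fluorescence, excitation 470-495 nm, emission 515-575 nm | repeats = single well per compound, singlicate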
OXTR agonist: agonists of human oxytocin receptor; CHO-OTR cells, Fluo-8 calcium fluorescence; normalized: DMSO 0%, oxytocin 100%; activation, % at 3 µM; 0.32% of 320,000 active;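 active means activation above the mean of all tested compounds plus 3 SD, cutoff set per screening run, cut at about 20% in these data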;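 further: peak over basal fluorescence ratio from a 100 s FLIPR kinetic read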
TAAR1 antag: antagonists of human TAAR1 | Q96RJ0 | CHO RD-HGA16 TAAR1, Fluo-8 calcium fluorescence, antagonist | inhibition, % at 3 µM | 1.5% of 360,000 active;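 active means inhibition above a per-plate cutoff, the mean inhibition of test compounds on that plate plus 3 SD, cut at about 49% in these data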;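 further: 0% = DMSO plus EC80 beta-PEA response and 100% = DMSO alone without agonist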
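Test system: RD-HGA16 CHO cells with stable hTAAR1 and Gα16 / Probe or stimulus: EC80 β-phenethylamine stimulus / Times: seeding 17-24 h prior, 75-min 37 °C, 30-min RT dye loading / Detection: Fluo-8 calcium-sensitive fluorescence / Read-out basis: % inhibition scaled between DMSO and EC80 PEA controls / Repeats: singlicate, one well per test compound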
TAAR1 ag conf: confirmation of human TAAR1 agonists. shares compounds with TAAR1 agonist. CHO RD-HGA16 TAAR1, Fluo-8 calcium fluorescence; scaled: DMSO 0%, maximal phenethylamine 100%. activation, % at 3 µM. 82% of 2,400 active;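 active means activation above a cutoff set at the run's mean compound activation plus 3 SD, cut at about 39% in these data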
Ga16 ag counter: nonselective agonism, TAAR1 counter-screen. shares compounds with TAAR1 agonist. CHO-Ga16 parental, Fluo-8 calcium fluorescence; normalized to maximal ATP response, DMSO zero. activation, % at 3 µM. 50% of 2,400 active. AID 651787;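 active means activation above the run cutoff, the mean activation over all tested wells plus 3 SD, cut at about 12% in these data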;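 further: 0% = DMSO wells and 100% = maximal ATP response on the peak over basal ratio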
TAAR1 desens: TAAR1 response desensitization, agonist counter-screen; CHO RD-HGA16 hTAAR1, Fluo-8 calcium, beta-PEA response inhibition; inhibition, % at 3 µM; 46% of 2,400 active; shares compounds with TAAR1 agonist;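 active means inhibition above the run cutoff, the mean inhibition of all test compounds plus 3 SD, cut at about 49% in these data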;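 further: beta-PEA stimulus applied at its EC80; loss of beta-PEA calcium signal after compound pretreatment read as receptor desensitization; 0% = DMSO with beta-PEA at EC80 and 100% = DMSO alone without agonist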
Ga16 antag count: nonselective Ga16 antagonist in TAAR1 agonist counter-screen; shares compounds with TAAR1 agonist; CHO-Ga16 ATP-induced calcium, Fluo-8 fluorescence; inhibition, % at 3 µM; 39% of 2,400 active; AID 651952;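 active means inhibition above the plate's mean compound inhibition plus 3 SD, computed per plate, cut at about 22% in these data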;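 further: 0% = EC80 ATP with DMSO and 100% = DMSO wells without ATP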
* hit, by the source's call; / = no result given. Rows were chosen to be rich in hits. Some 2.3% of all compounds tested hit in one or more screens of this group.

SMILES	TAAR1 agonist	V1R ag counter	OXTR potentiate	OXTR agonist	TAAR1 antag	TAAR1 ag conf	Ga16 ag counter	TAAR1 desens	Ga16 antag count
Cc1ccc(S(=O)(=O)n2nc(OC(=O)c3c(F)cccc3Cl)cc2N)cc1	60*	3	-6	1	8	65*	27*	25	19
COc1cc(N=c2c([N+](=O)[O-])nn(-c3ccc4c(c3)OCCO4)n2O)cc(OC)c1	2	0	-1	-2	-18	/	/	/	/
COc1ccc(C(=O)NCC2OCCc3ccccc32)cc1 (stereo unspecified)	2	1	-2	0	-7	/	/	/	/
CC1(c2ccc(OC(F)F)cc2)NC(=O)N(CC(=O)Nc2ccc(S(N)(=O)=O)cc2)C1=O (stereo unspecified)	8	0	-14	-1	-4	/	/	/	/
CCOC(=O)C1CCN(C(=S)Nc2ccccc2)CC1	5	0	-7	1	-16	/	/	/	/
O=C(C[C@@H]1CC[C@H](NC(=O)Cc2ccccn2)[C@@H](CO)O1)NCCc1ccccc1	47*	/	/	/	-11	63*	2	12	8
Cc1nc2ccc(C(=O)N3c4ccccc4N=C(c4ccc5c(c4)OCO5)C3C(=O)NCc3ccccc3)cc2[nH]1 (stereo unspecified)	1	/	/	/	-10	/	/	/	/
Cc1ccc2c(c1)nnn2C1CCN(S(=O)(=O)c2ccc3ccccc3c2)CC1	3	2	-3	1	8	/	/	/	/
CC(C)CN1CC(C)C(=O)N(c2ccccc2)C1=O (stereo unspecified)	63*	/	/	/	21	2	3	8	5
COc1ccc(-c2cc(C3CCN(Cc4ccc([N+](=O)[O-])cc4)CC3)[nH]n2)cc1	48*	6	-4	7	-6	40*	18*	3	15
CCN1CCN(C(c2ccc(C(F)(F)F)cc2)c2ccc3cccnc3c2O)CC1 (stereo unspecified)	29	2	-5	5	-3	/	/	/	/
O=C(O)Cn1c(=O)c2c3c(sc2n(Cc2ccc(F)cc2)c1=O)CCCC3	2	0	-6	0	16	/	/	/	/
Cc1cc([N+](=O)[O-])nn1CC(=O)N1CCc2ccccc2C1	61*	0	0	0	-2	45*	8	12	5
CSc1ncnc2c1ncn2CCCNCCCc1ccccc1	4	/	/	/	-17	/	/	/	/
O=C(CSCc1ccccc1)NCCc1ccc(F)cc1	-1	0	2	-2	18	/	/	/	/
COc1ccc(-c2cn3nc(SCC(=O)NCC4CCCO4)ccc3n2)cc1 (stereo unspecified)	-2	-1	-5	-1	-6	/	/	/	/
COC(=O)C1=C(C)N(Cc2ccc(C(F)(F)F)cc2)C(=NCc2ccc3c(c2)OCO3)NC1c1ccccc1 (stereo unspecified)	32	/	/	/	35	/	/	/	/
COc1cccc(C(=O)N[C@@H](Cc2cccnc2)C(=O)N2CCC[C@H]2C(=O)NCc2ccccc2)c1	0	/	/	/	-6	/	/	/	/
COc1ccc([C@H]2/C=C\CN(Cc3ccc(N(C)C)cc3)[C@@H](C)C(=O)N2Cc2ccc(F)cc2)cc1	3	-1	-23	-2	16	/	/	/	/
O=C1CC(NCCc2ccccc2)C(=O)N1CCc1ccccc1 (stereo unspecified)	61*	2	1	1	10	63*	3	11	14
COc1ccc(CCNC(=O)c2cccc([N+](=O)[O-])c2)cc1OC	1	-1	-6	1	-13	/	/	/	/
O=[N+]([O-])c1cc(Cl)c2cccnc2c1O	44*	2	-7	19	7	6	10	5	6
O=C(Nc1ccncc1)Nc1ccc(F)cc1F	47*	0	-7	1	-13	71*	1	16	-3
O=C(COC(=O)[C@@H]1CC(O)CN1S(=O)(=O)c1ccccc1[N+](=O)[O-])c1ccccc1 (stereo partly specified)	10	0	2	1	2	/	/	/	/
CCCCc1cc(=O)oc2cc(C)cc(OCC(=O)N[C@@H](CSCc3ccccc3)C(=O)O)c12	60*	1	-3	0	15	84*	44*	28	14
SMILES	TAAR1 agonist	V1R ag counter	OXTR potentiate	OXTR agonist	TAAR1 antag	TAAR1 ag conf	Ga16 ag counter	TAAR1 desens	Ga16 antag count
Cc1cc(C)c2c(N)c(C(=O)Nc3cccc(C)c3C)sc2n1	3	1	-10	-1	9	/	/	/	/
O=[N+]([O-])c1ccc(F)c(CN2CCN(c3ncc(Cc4ccccc4)cn3)CC2)c1	3	/	/	/	-27	/	/	/	/
CN(CC(=O)Nc1cccc(F)c1)C(=O)/C=C/c1ccc2ccccc2n1	-1	1	-6	-1	-3	/	/	/	/
Cc1csc(NC(=O)c2c(-c3ccccc3)noc2C)n1	-1	0	-4	0	-7	/	/	/	/
COc1ccccc1NC(=O)C(=O)NCC(c1ccco1)N1CCc2ccccc2C1 (stereo unspecified)	83*	0	-8	0	25	64*	1	8	4
O=C(Cc1ccc(F)cc1)Nc1ccc(S(=O)(=O)N2CCCC2)cc1	10	2	-1	3	6	/	/	/	/
Cc1cc(N2CCCC2)c(F)cc1/C=C\[N+](=O)[O-]	193*	/	/	/	81*	61*	68*	60*	70*
Fc1cccc(Cl)c1CN1CCN(c2ncc(Cc3ccccc3)cn2)CC1	5	/	/	/	-29	/	/	/	/
CC(CCc1ccccc1)NC(=O)c1ccccc1C(=O)O (stereo unspecified)	48*	0	-15	0	-12	63*	20*	2	2
CCCc1cc(CN(C)C(=O)c2ccc(OC3CCN(C(C)=O)CC3)c(OC)c2)[nH]n1	1	/	/	/	-28	/	/	/	/
Cc1cc(O)ccc1Nc1cc(-c2cccc(N(C)C)c2)ncn1	4	/	/	/	-24	/	/	/	/
COC(=O)c1cnc(Nc2nc(C(N)Cc3ccccc3)cs2)nc1C(F)(F)F (stereo unspecified)	63*	/	/	/	43	50*	27*	31	23*
CCC(C)[C@H]1CNCCN1CCc1cc(C(F)(F)F)cc(C(F)(F)F)c1 (stereo partly specified)	49*	15	-8	16	-36	59*	23*	3	10
CCN1C(=O)/C(=C/C=C2\N(CC)c3cc(S(=O)(=O)N(C)C)ccc3N2c2ccccc2)SC1=S	62*	19	-7	19	36	48*	56*	72*	78*

High-throughput results (PubChem BioAssay)
